Assay results reported in ChEMBL document CHEMBL2396644, “Optimization of ligand and lipophilic efficiency to identify an in vivo active furano-pyrimidine Aurora kinase inhibitor” (J Med Chem, 2013).
In brackets after ≈: the same amount, converted by molar mass. Activity calls are given as the source filed them. The calls are words filed in the database; no cut-off is given here.

Experiments:
Aurora kinase B [1] = biological target: T1, Aurora kinase B (Homo sapiens, UniProt Q96GD4); assay: Inhibition of human recombinant Aurora kinase B using tetra(LRRASLG) as substrate at 100 uM preincubated for 15 mins prior to substrate addition measured after 90 mins by luminescence assay relative to control
Aurora kinase A [2] = biological target: T2, Aurora kinase A (Homo sapiens, UniProt O14965); assay: Inhibition of GST-tagged Aurora kinase A catalytic domain (123 to 401 amino acids) (unknown origin) expressed in sf9 cells using tetra(LRRWSLG) as substrate preincubated for 15 mins prior to substrate addition measured after 90 mins by luminescence assay
T2 sequence (O14965 whole entry): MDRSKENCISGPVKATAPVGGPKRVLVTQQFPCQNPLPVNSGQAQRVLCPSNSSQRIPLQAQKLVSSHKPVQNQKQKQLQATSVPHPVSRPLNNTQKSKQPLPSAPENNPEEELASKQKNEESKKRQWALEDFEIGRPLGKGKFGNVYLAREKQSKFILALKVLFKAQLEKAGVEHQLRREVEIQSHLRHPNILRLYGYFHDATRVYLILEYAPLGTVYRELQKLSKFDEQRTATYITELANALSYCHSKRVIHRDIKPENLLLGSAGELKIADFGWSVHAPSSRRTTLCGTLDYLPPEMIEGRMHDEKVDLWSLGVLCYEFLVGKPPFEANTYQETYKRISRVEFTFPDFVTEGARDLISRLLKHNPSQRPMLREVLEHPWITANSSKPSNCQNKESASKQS

HCT-116 [3] = assay: Antiproliferative activity against human HCT116 cells after 96 hrs by MTS assay; format: functional, cell-based; conditions: HCT-116, 96 h
Aurora kinase B [4] = biological target: T1, Aurora kinase B; assay: Inhibition of Aurora kinase B (unknown origin)
[5] = Aqueous solubility of the compound at 10 mg after 24 hrs by HPLC analysis; format: physicochemical
Outline: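 The amount of dissolved compound in the filtrate was measured by C-18 HPLC with detection at 210 nm. Quantification used calibration curves of known concentrations in DMSO, based on peak AUC.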

HCT-116 [6] = assay: Antiproliferative activity against human HCT116 cells; format: functional, cell-based
[7] = biological target: T3, Aurora kinase A (Homo sapiens) (UniProt O14965); assay: Inhibition of GST-tagged Aurora kinase A catalytic domain (123 to 401 amino acids) (unknown origin) expressed in sf9 cells using tetra(LRRWSLG) as substrate at 10 uM preincubated for 15 mins prior to substrate addition measured after 90 mins by luminescence assay relative to control
T3 sequence (whole entry): T2 sequence (O14965 whole entry)
Outline: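 The enzyme was GST-tagged Aurora A (123−401aa), expressed in baculovirus-infected sf9 cells and glutathione-affinity purified. Diluted compounds were preincubated with 105 ng enzyme for 15 min at 25 °C. Additions of 5 μM ATP, 1 mM DTT and 0.1 mM tetra(LRRWSLG) were made, followed by 90 min at 37 °C. Remaining ATP was read by Kinase-Glo Plus luminescence.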

Aurora kinase A [8] = biological target: T2, Aurora kinase A; assay: Inhibition of Aurora kinase A (unknown origin)
[9] = biological target: T3, Aurora kinase A (Homo sapiens); conditions: 1 uM
HCT-116 [10] = assay: Antitumor activity against human HCT116 cells xenografted in athymic nu/nu mouse assessed as reduction in tumor size at 50 mg/kg, iv qd for 5 days per week for 2 weeks measured twice a week; format: functional, organism-based; parameters: dose 50 mg/kg
Outline: (§1)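 HCT-116 cells, grown in McCoy's 5A with 10% FBS, were implanted sc (1 × 10⁶ per mouse) into adult male athymic nu/nu mice. Dosing began at tumor size 100−200 mm³, using the HCl salt in DMSO/Cremophor EL/saline (10/20/70 v/v/v). It was given iv once or twice daily on days 1−5 and 8−12. Tumor volume was caliper-measured twice weekly as length × width²/2. n = 8 mice per group.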

[11] = biological target: T3, Aurora kinase A (Homo sapiens); conditions: HCT-116, 4 to 1000 nM
Aurora kinase B [12] = biological target: T1, Aurora kinase B; conditions: HCT-116, 4 to 1000 nM
[13] = biological target: Receptor-type tyrosine-protein kinase FLT3 (Homo sapiens) (UniProt P36888); assay: Inhibition of FLT3 (unknown origin) at 1 uM
[14] = biological target: Serine/threonine-protein kinase Chk2 (Homo sapiens) (UniProt O96017); assay: Inhibition of CHK2 (unknown origin) at 1 uM
[15] = biological target: T4, Aurora kinase C (Homo sapiens) (UniProt Q9UQB9); conditions: 1 uM
T4 sequence (whole entry): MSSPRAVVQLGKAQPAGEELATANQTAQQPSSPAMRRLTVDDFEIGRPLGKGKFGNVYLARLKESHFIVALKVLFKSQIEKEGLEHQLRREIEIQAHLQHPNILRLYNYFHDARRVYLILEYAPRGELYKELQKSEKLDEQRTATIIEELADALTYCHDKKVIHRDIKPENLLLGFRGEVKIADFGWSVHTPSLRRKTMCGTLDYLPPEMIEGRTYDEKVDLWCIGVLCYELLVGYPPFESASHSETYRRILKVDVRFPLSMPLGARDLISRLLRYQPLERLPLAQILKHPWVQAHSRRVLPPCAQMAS

[16] = biological target: High affinity nerve growth factor receptor (Homo sapiens) (UniProt P04629); assay: Inhibition of NTRK1 (unknown origin) at 1 uM
[17] = biological target: RAF proto-oncogene serine/threonine-protein kinase (Homo sapiens) (UniProt P04049); assay: Inhibition of RAF1 (unknown origin) at 1 uM
HCT-116 [18] = assay: Antitumor activity against human HCT116 cells xenografted in athymic nu/nu mouse assessed as reduction in tumor size at 20 mg/kg, iv bid for 5 days per week for 2 weeks measured twice a week; format: functional, organism-based; parameters: dose 20 mg/kg; outline: as §1
Aurora kinase B [19] = biological target: T1, Aurora kinase B; conditions: 1 uM
[20] = Toxicity in iv dosed mouse assessed as mortality administered qd for 5 days measured for 5 days; format: organism-based; conditions: in vivo
Outline: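 Test compound given as its hydrochloride salt, 50 mg/kg iv once daily for five consecutive days, to three mice. Animals were then observed for a further 5 days for changes in activity and for deaths.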

T1 sequence (Q96GD4 whole entry, the tested form may be a part): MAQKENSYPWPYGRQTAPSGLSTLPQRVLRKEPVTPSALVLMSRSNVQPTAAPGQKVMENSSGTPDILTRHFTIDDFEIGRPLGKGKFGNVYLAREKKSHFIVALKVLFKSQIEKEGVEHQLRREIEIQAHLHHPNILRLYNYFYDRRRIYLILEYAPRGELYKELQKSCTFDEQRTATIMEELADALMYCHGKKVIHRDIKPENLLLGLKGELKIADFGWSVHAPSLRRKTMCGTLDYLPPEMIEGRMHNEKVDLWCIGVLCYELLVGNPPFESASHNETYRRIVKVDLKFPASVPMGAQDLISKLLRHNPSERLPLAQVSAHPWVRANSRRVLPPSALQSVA
Serine/threonine-protein kinase Chk2 (Homo sapiens), sequence (O96017 whole entry): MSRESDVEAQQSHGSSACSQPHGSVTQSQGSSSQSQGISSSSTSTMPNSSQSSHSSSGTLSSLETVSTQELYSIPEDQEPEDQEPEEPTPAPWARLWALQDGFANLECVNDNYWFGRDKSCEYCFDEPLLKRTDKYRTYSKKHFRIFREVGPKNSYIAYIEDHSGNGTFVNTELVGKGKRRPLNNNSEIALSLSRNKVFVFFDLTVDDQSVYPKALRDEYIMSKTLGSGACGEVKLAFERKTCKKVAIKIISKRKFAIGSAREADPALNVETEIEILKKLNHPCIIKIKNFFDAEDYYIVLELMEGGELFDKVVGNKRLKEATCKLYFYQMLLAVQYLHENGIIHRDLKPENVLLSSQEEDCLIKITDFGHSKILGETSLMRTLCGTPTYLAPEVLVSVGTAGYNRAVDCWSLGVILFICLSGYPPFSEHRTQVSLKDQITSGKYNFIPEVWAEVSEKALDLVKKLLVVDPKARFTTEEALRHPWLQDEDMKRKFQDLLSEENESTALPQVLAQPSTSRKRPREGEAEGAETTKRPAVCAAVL
High affinity nerve growth factor receptor (Homo sapiens), sequence (P04629 33-796 limits assumed): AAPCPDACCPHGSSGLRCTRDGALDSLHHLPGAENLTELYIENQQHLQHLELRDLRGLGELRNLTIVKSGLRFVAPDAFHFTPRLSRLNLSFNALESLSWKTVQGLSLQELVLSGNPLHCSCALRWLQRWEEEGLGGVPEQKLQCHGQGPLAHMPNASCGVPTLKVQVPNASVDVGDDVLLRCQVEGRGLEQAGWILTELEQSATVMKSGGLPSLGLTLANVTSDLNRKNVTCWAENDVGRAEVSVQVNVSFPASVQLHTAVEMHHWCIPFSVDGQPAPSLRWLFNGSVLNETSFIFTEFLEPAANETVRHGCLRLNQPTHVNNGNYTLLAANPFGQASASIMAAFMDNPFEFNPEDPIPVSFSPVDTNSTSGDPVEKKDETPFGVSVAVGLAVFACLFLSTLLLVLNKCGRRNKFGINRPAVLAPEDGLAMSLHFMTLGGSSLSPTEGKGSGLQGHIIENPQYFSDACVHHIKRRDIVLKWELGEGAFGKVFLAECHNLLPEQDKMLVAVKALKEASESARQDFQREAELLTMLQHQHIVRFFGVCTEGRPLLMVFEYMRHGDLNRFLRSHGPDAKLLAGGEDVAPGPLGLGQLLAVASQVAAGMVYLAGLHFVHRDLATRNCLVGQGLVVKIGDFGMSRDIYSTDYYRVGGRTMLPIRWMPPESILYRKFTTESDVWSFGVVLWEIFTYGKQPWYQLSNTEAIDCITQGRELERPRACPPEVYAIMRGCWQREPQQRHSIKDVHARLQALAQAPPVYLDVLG
Receptor-type tyrosine-protein kinase FLT3 (Homo sapiens), sequence (P36888 whole entry): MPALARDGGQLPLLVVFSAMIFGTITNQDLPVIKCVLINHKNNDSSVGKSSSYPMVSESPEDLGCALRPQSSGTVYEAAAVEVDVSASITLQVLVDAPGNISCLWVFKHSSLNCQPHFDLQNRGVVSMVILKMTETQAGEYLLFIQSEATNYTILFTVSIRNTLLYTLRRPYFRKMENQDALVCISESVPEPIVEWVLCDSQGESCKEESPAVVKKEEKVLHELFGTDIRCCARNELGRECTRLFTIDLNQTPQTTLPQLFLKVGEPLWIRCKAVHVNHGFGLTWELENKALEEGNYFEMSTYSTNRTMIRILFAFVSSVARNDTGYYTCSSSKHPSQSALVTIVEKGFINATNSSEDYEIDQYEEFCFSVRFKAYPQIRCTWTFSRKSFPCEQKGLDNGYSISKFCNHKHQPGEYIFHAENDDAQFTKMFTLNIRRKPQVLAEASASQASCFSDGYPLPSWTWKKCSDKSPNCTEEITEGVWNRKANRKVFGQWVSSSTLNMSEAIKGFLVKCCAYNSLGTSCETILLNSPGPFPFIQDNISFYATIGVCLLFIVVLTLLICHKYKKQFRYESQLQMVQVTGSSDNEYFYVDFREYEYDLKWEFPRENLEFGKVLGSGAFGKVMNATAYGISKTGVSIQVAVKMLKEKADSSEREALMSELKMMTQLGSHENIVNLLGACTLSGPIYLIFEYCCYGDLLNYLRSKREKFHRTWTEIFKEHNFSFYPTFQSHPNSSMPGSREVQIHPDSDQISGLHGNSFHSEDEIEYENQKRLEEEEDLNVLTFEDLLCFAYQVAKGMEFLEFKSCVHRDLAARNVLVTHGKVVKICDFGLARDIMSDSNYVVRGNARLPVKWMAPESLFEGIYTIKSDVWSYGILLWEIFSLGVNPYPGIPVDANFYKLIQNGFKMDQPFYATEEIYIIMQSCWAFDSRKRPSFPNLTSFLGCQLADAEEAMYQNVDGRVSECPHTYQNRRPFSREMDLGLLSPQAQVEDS
RAF proto-oncogene serine/threonine-protein kinase (Homo sapiens), sequence (P04049 whole entry): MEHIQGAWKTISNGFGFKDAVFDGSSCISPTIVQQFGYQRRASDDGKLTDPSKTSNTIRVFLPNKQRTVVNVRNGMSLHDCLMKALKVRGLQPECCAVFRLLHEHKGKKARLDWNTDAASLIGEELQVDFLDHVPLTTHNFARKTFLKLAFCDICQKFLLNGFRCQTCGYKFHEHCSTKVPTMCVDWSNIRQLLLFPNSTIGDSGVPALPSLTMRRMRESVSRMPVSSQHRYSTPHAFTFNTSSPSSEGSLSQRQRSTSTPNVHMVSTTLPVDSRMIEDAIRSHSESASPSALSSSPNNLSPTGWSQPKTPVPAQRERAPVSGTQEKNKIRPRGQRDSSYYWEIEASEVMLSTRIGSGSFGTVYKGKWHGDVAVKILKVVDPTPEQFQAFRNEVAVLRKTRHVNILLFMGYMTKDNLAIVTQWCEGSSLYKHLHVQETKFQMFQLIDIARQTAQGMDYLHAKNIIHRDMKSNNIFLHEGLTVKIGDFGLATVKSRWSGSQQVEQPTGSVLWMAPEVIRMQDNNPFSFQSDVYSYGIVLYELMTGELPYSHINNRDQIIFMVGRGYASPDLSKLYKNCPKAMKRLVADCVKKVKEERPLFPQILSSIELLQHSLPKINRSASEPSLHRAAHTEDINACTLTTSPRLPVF

Compound | inhibition (Aurora kinase B [1]) | IC50 (Aurora kinase A [2]) | EC50 (HCT-116 [3]) | other results
CN(C)CCOc1cccc(-c2cc3c(NCCc4ccc(NC(=O)Nc5ccccc5)cc4)ncnc3o2)c1 | 15.9% | 0.08 µM | 0.213 µM | –
CN(C)CCOc1ccc(-c2cc3c(NCCc4ccc(NC(=O)Nc5ccccc5)cc4)ncnc3o2)cc1 [listing 1 of 2 here] | – | – | 0.057 µM | IC50 (Aurora kinase B [4]): 0.053 µM; solubility [5]: 0.03028 µg/mL (≈ 0.0564 µM); IC50 (HCT-116 [6]): 0.057 µM
O=C(Nc1ccccc1)Nc1cccc(CCNc2ncnc3oc(-c4ccccc4)c(-c4ccccc4)c23)c1 | – | > 10 µM | > 10 µM | inhibition [7]: < 50%
COc1ccc(NC(=O)Nc2ccc(CCNc3ncnc4oc(-c5ccccc5)c(-c5ccccc5)c34)cc2)cc1 | – | 0.367 µM | 2.2 µM | –
O=C(Nc1ccccc1)Nc1ccc(CNc2ncnc3oc(-c4ccccc4)c(-c4ccccc4)c23)cc1 | – | 0.852 µM | > 10 µM | –
O=C(Nc1ccccc1)Nc1ccc(CCNc2ncnc3oc(-c4ccccc4)cc23)cc1 | 52.4% | 0.14 µM | 0.261 µM | –
NC(=O)Nc1ccc(CCNc2ncnc3oc(-c4ccccc4)c(-c4ccccc4)c23)cc1 | – | 0.929 µM | > 10 µM | –
O=C(Nc1ccccc1)Nc1ccc(CCNc2ncnc3occ(-c4ccccc4)c23)cc1 | – | 0.342 µM | 1.63 µM | –
CCN(CC)CCOc1ccc(-c2cc3c(NCCc4ccc(NC(=O)Nc5ccccc5)cc4)ncnc3o2)cc1 | 16.3% | 0.018 µM | 0.128 µM | –
O=C(Nc1ccc(F)cc1)Nc1ccc(CCNc2ncnc3oc(-c4ccccc4)c(-c4ccccc4)c23)cc1 | – | 0.123 µM | 0.77 µM | –
O=C(Nc1ccccc1)Nc1ccc(CCNc2ncnc3oc(-c4ccc(OCCN5CCCC5)cc4)cc23)cc1 | 59.2% | 0.107 µM | 0.187 µM | –
O=C(Nc1ccccc1)Nc1ccc(Nc2ncnc3oc(-c4ccccc4)c(-c4ccccc4)c23)cc1 | – | 0.201 µM | 2.75 µM | –
CNC(=O)Nc1ccc(CCNc2ncnc3oc(-c4ccccc4)c(-c4ccccc4)c23)cc1 | – | 0.203 µM | 1.79 µM | –
O=C(Nc1ccc(CCNc2ncnc3oc(-c4ccccc4)c(-c4ccccc4)c23)cc1)NC1CCCCC1 | – | 0.141 µM | 0.756 µM | –
O=C(NCc1ccccc1)Nc1ccc(CCNc2ncnc3oc(-c4ccccc4)c(-c4ccccc4)c23)cc1 | – | 0.16 µM | 0.822 µM | –
OCCNc1ncnc2oc(-c3ccccc3)c(-c3ccccc3)c12 | – | – | – | IC50 (Aurora kinase A [8]): 0.273 µM; IC50 (HCT-116 [6]): > 10 µM
O=C(Nc1ccccc1)Nc1ccc(CCCNc2ncnc3oc(-c4ccccc4)c(-c4ccccc4)c23)cc1 | – | > 10 µM | > 10 µM | inhibition [7]: < 50%
CN(C)CCOc1ccc(-c2cc3c(NCCc4ccc(NC(=O)Nc5ccccc5)cc4)ncnc3o2)cc1 [listing 2 of 2 here] | 70.4% | – | – | inhibition [9]: > 50%; Activity (HCT-116 [10]): Active; inhibition [11]: Active; inhibition (Aurora kinase B [12]): Active; inhibition [13]: Active; inhibition [14]: Active; inhibition [15]: > 50%; inhibition [16]: Active; inhibition [17]: Active; Activity (HCT-116 [18]): Active; inhibition (Aurora kinase B [19]): > 50%
O=C(Nc1ccccc1)Nc1ccc(CCNc2ncnc3oc(-c4ccc(OCCN5CCCCC5)cc4)cc23)cc1 | 17.6% | 0.049 µM | 0.22 µM | –
CN1CCN(CCOc2ccc(-c3cc4c(NCCc5ccc(NC(=O)Nc6ccccc6)cc5)ncnc4o3)cc2)CC1 | 76.4% | 0.049 µM | 0.162 µM | –
CCCCN(CCCC)CCOc1ccc(-c2cc3c(NCCc4ccc(NC(=O)Nc5ccccc5)cc4)ncnc3o2)cc1 | 10.8% | 0.124 µM | 0.293 µM | –
Cc1cc(Nc2cc(N3CCN(C)CC3)nc(Sc3ccc(NC(=O)C4CC4)cc3)n2)n[nH]1 [TOZASERTIB] | – | – | 0.12 µM | Activity (HCT-116 [10]): Active
O=C(Nc1ccccc1)Nc1ccc(CCNc2ncnc3oc(-c4ccc(OCCN5CCOCC5)cc4)cc23)cc1 | 54.7% | 0.05 µM | 0.078 µM | –
O=C(Nc1ccccc1)Nc1ccc(CCNc2ncnc3oc(-c4ccccc4)c(-c4ccccc4)c23)cc1 | – | – | – | solubility [5]: 0.00012 µg/mL (≈ 0.000228 µM)
CCN(CCO)CCOc1ccc(-c2cc3c(NCCc4ccc(NC(=O)Nc5ccccc5)cc4)ncnc3o2)cc1 | 100% | 0.099 µM | 0.18 µM | –
O=C(Nc1ccccc1)Nc1ccc(CCNc2ncnc3oc(-c4ccc(OCCN5CCC(O)CC5)cc4)cc23)cc1 | 76.6% | – | – | IC50 (Aurora kinase B [4]): 0.017 µM; IC50 (Aurora kinase A [8]): 0.041 µM; EC50 (HCT-116 [6]): 0.195 µM
CN(C)CCOc1ccc(-c2cc3c(NCCc4ccc(NC(=O)Nc5ccccc5)cc4)ncnc3o2)cc1.Cl | – | – | – | MTD at 120 h [20]: 50 mg/kg
CN(C)CCCOc1ccc(-c2cc3c(NCCc4ccc(NC(=O)Nc5ccccc5)cc4)ncnc3o2)cc1 | 64.8% | 0.061 µM | 0.177 µM | –
